Results of several laboratories.
Target: Tyrosine-protein kinase Lyn (LYN, Homo sapiens, UniProt P07948)

| Compound | test | conditions | endpoint | value |
| --- | --- | --- | --- | --- |
| N#CC1c2c([nH]c3c(Cl)c(Cl)ccc23)C(=O)NC12CCCCC2 (racemic) | thermal stability, DSF | 10 µM | ΔTm | 0.2 °C |
| CC(C)(C)c1nc(-c2cccc(NS(=O)(=O)c3c(F)cccc3F)c2F)c(-c2ccnc(N)n2)s1 | enzyme activity, inhibitor, radiometric | 1 µM | remaining activity | 51% |
| CN(C)c1ncnc(-c2ccc3nc(Nc4cc(CN5CCN(C(=O)CC(F)(F)F)CC5)ccn4)[nH]c3c2)c1Cl | cell-free assay, competition with immobilised ligand | 1 µM | remaining binding | 94% |
| Cn1c2c(Cl)c(Cl)ccc2c2cn[nH]c(=O)c21 | thermal stability, DSF | 10 µM | ΔTm | -0.1 °C |
| Cc1ccc(NC(=O)c2ccc(CN3CCN(C)CC3)cc2)cc1Nc1nccc(-c2cccnc2)n1 | enzyme activity, inhibitor | 0.5 µM | activity vs control | 59.6% |
| Cn1c2c(Cl)c(Cl)ccc2c2cc(N)[nH]c(=O)c21 | thermal stability, DSF | 10 µM | ΔTm | 0.3 °C |
| O=c1cc(-c2cccc3c2Sc2ccccc2S3)oc(N2CCOCC2)c1 | enzyme activity, inhibitor | 0.5 µM | remaining activity | 106% |
| CC(=O)c1c(NS(C)(=O)=O)c2cc(-c3ccc(Cl)cc3)c(-c3ccc(Cl)cc3Cl)nc2n(C)c1=O | cell-free assay, competition with immobilised ligand | 1 µM | remaining binding | 100% |
| Cc1ccc(NC(=O)c2ccc(C)c(C(F)(F)F)c2)cc1C#Cc1nn(C2CCC(O)CC2)c2ncnc(N)c12 (centres unmarked) | cell-free assay, inhibitor | 10 µM | remaining signal | 0% |
| N#CCCc1ccc2c(c1)-c1[nH]c3ccc([N+](=O)[O-])cc3c1CC(=O)N2 | cell-free assay | 0.5 µM | remaining signal | 23% |
| CN(C(=O)c1ccccc1)c1cc(N(C)c2ccc3c(c2)CCc2ccc(C(=O)NCCN4CCOCC4)cc2C3=O)ccc1F | cell-free assay, competition with immobilised ligand | 1 µM | remaining binding | 86% |
| O=C1NC(=O)c2cc(Nc3ccc(F)cc3)c(Nc3ccc(F)cc3)cc21 | cell-free assay, inhibitor | 0.5 µM | remaining signal | 98.7% |
| C=CC(=O)Nc1cc(Nc2nccc(Nc3cc(Cl)c(F)cc3C(C)(C)O)n2)c(OC)cc1N1CC[C@@H](N(C)C)C1 | enzyme activity, inhibitor | 1 µM | inhibition | 44% |
| CCC1(CC)NC(=O)c2c(c3ccc(Cl)c(Cl)c3n2C)C1C#N (centres unmarked) | thermal stability, DSF | 10 µM | ΔTm | -0.3 °C |
| Nc1ncnc2occ(-c3ccc(NC(=O)Nc4cc(C(F)(F)F)ccc4F)cc3)c12 | enzyme activity, inhibitor | 20 µM | remaining activity | 1.4% |
| CC1=C(C#N)[C@@H](c2ccc3[nH]nc(C)c3c2)C(C#N)=C(c2ccc(Cl)cc2)N1 | cell-free assay, competition with immobilised ligand | 1 µM | remaining binding | 96.8% |
| CNC(=O)c1cc(Oc2ccc(NC(=O)Nc3ccc(Cl)c(C(F)(F)F)c3)cc2)ccn1 | enzyme activity, inhibitor | 10 µM | inhibition | 96% |
